This is an account of results in ChEMBL document CHEMBL1125010, “Relaxant activity of 4-amido-3,4-dihydro-2H-1-benzopyran-3-ols and 4-amido-2H-1-benzopyrans on guinea pig isolated trachealis” (J Med Chem, 1990).

Test [1] is filed under the species Cavia porcellus. The experiment in a line: Inhibition of spontaneous tone in Guinea pig tracheal spiral strips. It counts as functional, Trachea. The essentials:
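Guinea pig isolated trachealis, spontaneous tone. Relaxation is compared with the response to isoprenaline. IC50 is the concentration giving 50% of the isoprenaline response, read from the dose-response curve. Reported as the geometric mean, generally of four or more determinations.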

The species named for test [2] is Cavia porcellus. The experiment in a line: Intrinsic activity measured on Guinea pig tracheal spiral strips. It counts as functional, Trachea. The procedure, abridged:
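Guinea pig isolated trachealis relaxation. Intrinsic activity is the compound's maximum relaxant response divided by the maximum produced by isoprenaline. Reported as an arithmetic mean.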

The term IC50 denotes the point on the concentration scale where inhibition reaches its midpoint. Low values mean greater potency in that assay, high ones weaker potency in that assay. `Cc1ccc2c(c1)[C@@H](N1CCCC1=O)[C@H](O)C(C)(C)O2` came in with an IC50 in test [1] (Cavia porcellus, Trachea) of 13500 nM. Moreover, the Intrinsic activity in test [2] was 0.62. Turning to `CC1(C)Oc2cc(C(F)(F)F)ccc2[C@@H](N2CCCCC2=O)[C@@H]1O` (stereo in doubt; (-)24), the concentration for half-maximal inhibition (IC50) in test [1] was 12600 nM. The molecule further displayed an Intrinsic activity in test [2] of 0.69. In test [1] (Cavia porcellus, Trachea), `CC(N/C(=N\C#N)Nc1ccncc1)C(C)(C)C` (centres undefined) [PINACIDIL ANHYDROUS] yielded an IC50 of 3630 nM. The Intrinsic activity in test [2] turned out to be 0.86.

In turn, `CC1(C)Oc2cc(C(F)(F)F)ccc2[C@@H](N2CCCCC2=O)[C@@H]1O` (stereo in doubt; (+)24) displayed an IC50 in test [1] of 360 nM. This molecule also gave an Intrinsic activity in test [2] of 0.89. With `COC(=O)C1=C(C)NC(C)=C(C(=O)OC)C1c1ccccc1[N+](=O)[O-]` [NIFEDIPINE], in test [1] (Cavia porcellus, Trachea), the half-maximal inhibitory concentration (IC50) is above 20000 nM. The molecule further yielded an Intrinsic activity in test [2] of 0.49. Consider `CC1(C)Oc2ccncc2[C@@H](n2ccccc2=O)[C@@H]1O`, for which it took 5100 nM to reach half-maximal inhibition in test [1] (Cavia porcellus, Trachea) (IC50). In addition, in test [2], the Intrinsic activity came out at 0.81. The corresponding values for `CC1(C)C=C(N2CCCC2=O)c2cnccc2O1` are 6700 nM and 0.67.

As to `CC1(C)Oc2cc(C(F)(F)F)ccc2[C@@H](N2CCCC2=O)[C@@H]1O`, the midpoint of inhibition in test [1] (Cavia porcellus, Trachea), the IC50, lay at 730 nM. Also, the Intrinsic activity in test [2] is recorded as 0.9.

`CC1(C)C=C(n2ccccc2=O)c2cc(C#N)ccc2O1` [BIMAKALIM] gave an IC50 in test [1] (Cavia porcellus, Trachea) of 89 nM. The Intrinsic activity in test [2] is listed as 0.93.

The molecule `CC1(C)C=C(n2ccccc2=O)c2cc(C(F)(F)F)ccc2O1` gave an IC50 in test [1] (Cavia porcellus, Trachea) of 56 nM. The molecule also gave an Intrinsic activity in test [2] of 0.97. `CC1(C)C=C(N2CCCCC2=O)c2cnccc2O1` yielded an IC50 in test [1] (Cavia porcellus, Trachea) of 2200 nM. In test [2], this molecule displayed an Intrinsic activity of 0.92. For `CC1(C)C=C(N2CCCCC2=O)c2c(cccc2C(F)(F)F)O1` the same measures were above 20000 nM and 0.11.

`CC1(C)Oc2ccncc2[C@@H](N2CCCC2=O)[C@@H]1O`: in test [1] (Cavia porcellus, Trachea), the IC50 stood at 8600 nM. The molecule also displayed an Intrinsic activity in test [2] of 0.68. The molecule `CC(C)(C)NCC(O)c1ccc(O)c(CO)c1` (centres undefined) [ALBUTEROL] showed an IC50 in test [1] (Cavia porcellus, Trachea) of 18 nM. This molecule returned an Intrinsic activity in test [2] of 0.98.

Take `CC1(C)C=C(n2ccccc2=O)c2cnccc2O1`: the IC50 in test [1] (Cavia porcellus, Trachea) came out at 2100 nM. This molecule gave an Intrinsic activity in test [2] of 0.93.

`CC1(C)C=C(n2ccccc2=O)c2c[n+]([O-])ccc2O1` showed an IC50 in test [1] (Cavia porcellus, Trachea) above 20000 nM. For the same molecule, the Intrinsic activity in test [2] came out at 0.01. The corresponding values for `CC1(C)C=C(N2CCC2=O)c2cc(C#N)ccc2O1` are 7500 nM and 0.91. In test [1] (Cavia porcellus, Trachea), `Cn1c(=O)c2[nH]cnc2n(C)c1=O.Cn1c(=O)c2[nH]cnc2n(C)c1=O.NCCN` [AMINOPHYLLINE] gave an IC50 of 20100 nM. This molecule also returned an Intrinsic activity in test [2] of 0.54.

Turning to `CC1(C)Oc2ccc(C(F)(F)F)cc2[C@@H](n2ccccc2=O)[C@@H]1O`, the midpoint of inhibition in test [1] (Cavia porcellus, Trachea), the IC50, lay at 540 nM. The molecule further registered an Intrinsic activity in test [2] of 0.96.

Regarding `CCc1ccc2c(c1)OC(C)(C)[C@@H](O)[C@@H]2N1CCCCC1=O`, in test [1] (Cavia porcellus, Trachea), the IC50 worked out at 2250 nM. In test [2], this molecule returned an Intrinsic activity of 0.83. The corresponding values for `CC1(C)Oc2ccc(C#N)cc2[C@@H](N2CCCCC2=O)[C@@H]1O` are 270 nM and 0.82.

As to `CC1(C)Oc2ccc(C(F)(F)F)cc2[C@@H](N2CCCC2=O)[C@@H]1O`, in test [1] (Cavia porcellus, Trachea), inhibition was half-maximal at 410 nM (IC50). Further, the Intrinsic activity in test [2] amounted to 0.92. The corresponding values for `CC1(C)Oc2ccc(C#N)cc2C(N2CCCC2=O)C1O` (centres undefined) [CROMAKALIM] are 1100 nM and 0.89. The corresponding values for `Cc1ccc2c(c1)[C@@H](N1CCCCC1=O)[C@H](O)C(C)(C)O2` are 1200 nM and 0.92.

In test [1] (Cavia porcellus, Trachea), `CC1(C)C=C(N2CCCCC2=O)c2ccc(C#N)cc2O1` came in with an IC50 of 3960 nM. Besides, the Intrinsic activity in test [2] is on record as 0.86. For `CCc1ccc2c(c1)[C@@H](N1CCCC1=O)[C@H](O)C(C)(C)O2` the same measures were 2680 nM and 0.92. In turn, `CC1(C)Oc2ccc(C#N)cc2[C@@H](n2ccccc2=O)[C@@H]1O` [EMAKALIM] came in with an IC50 in test [1] (Cavia porcellus, Trachea) of 760 nM. In test [2], this molecule returned an Intrinsic activity of 0.96. The corresponding values for `CC1(C)Oc2ccc(C(F)(F)F)cc2[C@@H](N2CCCCC2=O)[C@@H]1O` are 58 nM and 0.96. Take `CC1(C)C=C(N2CCCCC2=O)c2cc(C(F)(F)F)ccc2O1`: 650 nM corresponded to half-maximal inhibition in test [1] (Cavia porcellus, Trachea) (IC50). This molecule also gave an Intrinsic activity in test [2] of 0.89. For `CC1(C)C=C(N2CCCCC2=O)c2ccc(C(F)(F)F)cc2O1` the same measures were 2970 nM and 0.97.

In turn, `CC1(C)C=C(N2CCCCC2=O)c2cc(C#N)ccc2O1` came in with an IC50 in test [1] (Cavia porcellus, Trachea) of 1100 nM. The Intrinsic activity in test [2] is on record as 0.9. In test [1] (Cavia porcellus, Trachea), `CC1(C)Oc2ccncc2[C@@H](N2CCCCC2=O)[C@@H]1O` returned an IC50 of 660 nM. Moreover, the Intrinsic activity in test [2] is reported as 0.84. For `CC1(C)C=C(N2CCCC2=O)c2cc(C#N)ccc2O1` the same measures were 1570 nM and 0.91.

As to `CC1(C)C=C(N2CCCC2=O)c2ccc(C(F)(F)F)cc2O1`, the IC50 in test [1] (Cavia porcellus, Trachea) was found to be 5100 nM. Moreover, the Intrinsic activity in test [2] was 0.97. Turning to `CC1(C)Oc2ccc(C#N)cc2[C@@H](N2CCC2=O)[C@@H]1O`, the IC50 in test [1] (Cavia porcellus, Trachea) is above 20000 nM.

`CC1(C)Oc2cc(C(F)(F)F)ccc2[C@@H](N2CCCCC2=O)[C@@H]1O` (racemic): the half-inhibitory concentration (IC50) in test [1] was 660 nM. This counts as sub-micromolar. In the case of `CC1(C)Oc2cc(C#N)ccc2[C@@H](N2CCCCC2=O)[C@@H]1O`, in test [1] (Cavia porcellus, Trachea), the IC50 was above 17000 nM. This molecule showed an Intrinsic activity in test [2] of 0.56. For `CC1(C)Oc2cccc(C(F)(F)F)c2[C@@H](N2CCCCC2=O)[C@@H]1O` the same measures were above 20000 nM and 0.13.
